Measured values as given in the EternaBench riboswitch data.

Tested on: MS2 coat protein
Assay: apparent Kd, MS2 coat protein; higher = weaker binding; RNA-MaP array; theophylline 2 mM where present
Method in brief: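 Binding was read on Illumina sequencing-chip clusters where stalled E. coli RNA polymerase had transcribed each design. A titration of SNAP-549-labelled MS2 coat protein began at 0.7 or 1.5 nM and doubled to 3 µM, once without ligand and once with constant ligand, in 100 mM Tris-HCl pH 7.5, 80 mM KCl, 4 mM MgCl2, BSA, DTT, yeast tRNA and Tween-20. The apparent Kd is the median of filtered per-cluster binding-curve fits, based on green signal normalised to red-channel RNA signal and control-cluster median Fmax.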

[1] = designed as: OFF switch for theophylline, no ligand
[2] = ligand present: theophylline, designed as: OFF switch for theophylline
[3] = designed as: ON switch for theophylline, no ligand
[4] = ligand present: theophylline, designed as: ON switch for theophylline

Sequence | apparent Kd [1] [nM] | apparent Kd [2] [nM] | apparent Kd [3] [nM] | apparent Kd [4] [nM]
AAUUGGGUUGGUGAGGUGGUUGGAGGCGAUACCAGCGUGGAAACACGCCCUUGGCAGCGCCAGGACAUGAGGAUCACCCAUGUUC | 22.7 | 35.2 | – | –
UAUAACAUGAGGAUCACCCAUGUAAGUGAUACCAGAUAAAUAAUAGUCCCUUGGCAGCAUAUUGGGAAAGUGUAUAAUAUAUAUU | – | – | 52.2 | 57
AGACAUGAGGAUCACCCAUGUAGUAUGGAUACCAGAUCCAGAUUUAUCCCUUGGCAGCUGUGGUACAGCGUUGGAUCGCUCCUAG | 26.5 | – | – | –
GAACAUGAGGAUCACCCAUGUAAAACAGAUACCAGUGAUAUAAUACACCCUUGGCAGCUGAAGCUGAAUAAUAAUUCCCUCAAGC | – | – | 14.8 | 16.4
ACAUGAAGAACAGCGGUGGGCGCGCUCGAUACCAGUACUUUAAAAUACCCUUGGCAGCGACAUGAGGAUCACCCAUGUGAGAUGA | 15.3 | 28.6 | – | –
AAAACACAUGAGGAUCACCCAUGUCGUGAUACCAGUCAACAUGAGGACCCUUGGCAGCAUAAAAUGGGUAACAUGAGGAUAACCC | 89.6 | 146 | – | –
AUCUGUAUGUUUUCGUGUUUUAUUACAGAUACCAGACUAUACGUUGUCCCUUGGCAGCUGGAUGACAUGAGGAUCACCCAUGUUG | 33.5 | 36.6 | – | –
GGUGGCGGGACUGAUACCAGCCACCACCGAUAGACCACAUGAGGAUCACCCAUGUUGGGUGGCCCUUGGCAGCAGUCUUGCUGCU | – | – | 542 | 630
AAAUAAAUCACAUGAGGAUCACCCAUGGAUACCAGGCCUGGAAACAGCCCUUGGCAGCCACAUGAGGAUCACCCAUGUGCUAAAU | 190 | 198 | – | –
CCUAUGACAUGAGGAUCACCCAUGUUGGAUACCAGCGCAUGAGGACGCCCUUGGCAGCCAAUGAACAUGAGGAUACAUGAGGAUC | – | – | 44.5 | 185
UUACAUGAGGAUCACCCAUGUCAUAAUGAUACCAGAUAGUUGAUGAUCCCUUGGCAGCAUAGUACCUAGACAUGUGAGUCAUAGG | – | – | 113 | 132
ACGACGCAUAGUGAUACCAGCACAACAUGAGGAUCACCCAUGUCACUUAUGUAGUAAUAAUGCCCUUGGCAGCACUAUGCGUCAG | – | – | 55.2 | 65.6
ACGCUGAUUGAUUACAAUCAGCGAAAAGAUACCAGUGGGUAAUCCCACCCUUGGCAGCUUAAACAUGAGGAUCACCCAUGUGGUA | – | – | 74.5 | 123
ACAUGAGGAUCACCCAUGUGCCGAGUUGAUACCAGACCCGCACUAGUCCCUUGGCAGCAACUACGUGUGGGACACCCAUGUUAAG | 54.4 | 71.3 | – | –
AGACAUGAGGAUCACCCAUGUAGCACGGAUACCAGAUCCAGAUGUAUCCCUUGGCAGCUGUGGUACAGCGUUGCAACGCUCCUAG | 20.7 | 28.1 | – | –
UCUUUCUAUGUAGAUACCAGCAUGUUAUAUUUCUAAUGACAUGAGGAUCACCCAUGUAAAUGCCCUUGGCAGCUGCGUUUUCUUU | – | – | 16.9 | 13.2
UUUUAAGGGAUCGGUGCUGGUAGCAGAGAUACCAGAGUAAUGAUACUCCCUUGGCAGCUCAGUACAUGAGGAUCACCCAUGUUUU | 17.4 | 25.9 | – | –
CAUACUUUAGUAUGUUAUGUGGACAGUGAUACCAGAUACGAAAGUAUCCCUUGGCAGCACAACAUGAGGAUCACCCAUGUAAUUU | – | – | 26.1 | 15.6
UAUAAAAUAACAGAUACCAGCGUGUUAUAAAACAUGAGGAUCACCCAUGUAGUGAUCAAGCGCCCUUGGCAGCUGGUAUUUUAUA | – | – | 101 | 126
AGACAUGAGGAUCACCCAUGUAGUACGGAUACCAGAUCCAGAUGUAUCCCUUGGCAGCUGUGGUACAGCGUUACAUCGCUCCUAG | 15.1 | 19.4 | – | –
AGUGUUGUAACUGAUACCAGACCUUUGCUUAUACAUGAGGAUCACCCAUGUAAAAUGGCGGUCCCUUGGCAGCAGAGAAGACGCA | – | – | 40.1 | 12.2
ACAUGAAGAACAGCGGUGGGCGCGCUCGAUACCAGUACUUUGAUUUACCCUUGGCAGCGACAUGAGGAUCACCCAUGUGAGAUGA | 18 | 27.6 | – | –
AUGUCAUUGGUGUAGCUGUGAAGUGGCGAUACCAGCGUGGAAACACGCCCUUGGCAGCGCCAAAACAUGAGGAUCACCCAUGUUA | 22.3 | 156 | – | –
